The test system of one data set is HOP-62. In words: Cytotoxicity against human HOP62 cells after 24 hrs by WST-1 assay. Type of data set: functional. The settings on record: HOP-62, 24 h.
Data set [1] can be described thus: Cytotoxicity against human Gurav cells after 24 hrs by WST-1 assay. The class given is functional.
The test system of another data set is Calf thymus DNA. In words: Binding affinity to calf thymus DNA assessed as change in melting temperature after 18 hrs. The class given is nucleic-acid assay. The settings on record: Bos taurus. The gist of the method:
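Thermal melting with duplex CT-DNA (100 µM in phosphate) and ligand (20 µM), added from methanol stock, [PBD]/[DNA] 1:5, in 10 mM sodium phosphate + 1 mM EDTA, pH 7.00; incubated at 37 °C for 18 h. A260 monitored while heating at 1 °C/min over 40–90 °C. Tm taken from d(A260)/dT maxima, corrected for methanol; ΔTm = Tm(DNA+ligand) − Tm(DNA alone); at least three determinations.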

A further data set concerns PC-3. In words: Cytotoxicity against human PC3 cells after 24 hrs by WST-1 assay. The class given is functional. The settings on record: PC-3, 24 h. (In general: Tetrazolium dyes change colour on reduction, which living cells bring about.)
A further data set concerns KB. Kind of data set: Cytotoxicity against human KB cells after 24 hrs by SRB assay.
A further data set relates to A2780. Kind of data set: Cytotoxicity against human A2780 cells by SRB assay. A general note: The SRB assay estimates cell density from bound dye.
Data set [2] in a line: Cytotoxicity against human DWD cells by SRB assay.
In the next data set the test system is A549. Kind of data set: Cytotoxicity against human A549 cells after 24 hrs by WST-1 assay. The class given is functional. The settings on record: A549, 24 h.
For a further data set, the system named is SiHa. In words: Cytotoxicity against human SiHa cells after 24 hrs by SRB assay.
Data set [3] can be described thus: Lipophilicity, log P of the compound. The class given is physicochemical. The settings on record: octanol/water.
The next data set relates to ZR-75-1. In words: Cytotoxicity against human ZR-75-1 cells by SRB assay.
The next data set relates to COLO 205. Kind of data set: Cytotoxicity against human COLO205 cells after 24 hrs by SRB assay. The settings on record: COLO 205, 24 h.
Another data set has as its system MCF7. In words: Cytotoxicity against human MCF7 cells by sulforhodamine B assay.
In data set [4] the test system is A-375. Kind of data set: Induction of apoptosis in human A375 cells assessed as increase in PARP protein level at 4 uM after 24 hrs by Western blotting. Type of data set: functional, cell-based. The essentials:
(§1)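 A375 cells treated at 4 µM for 24 h. Lysates cleared at 12,000 rpm for 10 min, and protein quantified by Bradford. 30 µg per lane run on 12% SDS-PAGE and transferred to PVDF. Blocked 2 h in TBST with 5% blocking powder. Primary antibody overnight at 4 °C, HRP secondary (1:2000) 1 h at room temperature. β-actin used as loading control; untreated cells as control.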

The subject of data set [5] is A-375. In words: Cell cycle arrest in human A375 cells assessed as accumulation at Sub-G1 phase after 24 hrs by FACS flow cytometry. Also on record: concentration or dose not given beside the values. (A flow cytometer gives signals particle by particle.)
Data set [6] relates to A-375. In words: Cell cycle arrest in human A375 cells assessed as accumulation at G2/M phase after 24 hrs by FACS flow cytometry. Also on record: concentration or dose not given beside the values.
The test system of data set [7] is A-375. In words: Cell cycle arrest in human A375 cells assessed as accumulation at G1 phase after 24 hrs by FACS flow cytometry. Also on record: concentration or dose not given beside the values.
Data set [8] concerns A-375. Kind of data set: Cell cycle arrest in human A375 cells assessed as accumulation at S phase after 24 hrs by FACS flow cytometry. Also on record: concentration or dose not given beside the values.
For data set [9], the system named is A-375. Kind of data set: Induction of apoptosis in human A375 cells assessed as increase in cytochrome C protein level at 4 uM after 24 hrs by Western blotting. Type of data set: functional, cell-based. The gist of the method:
as §1

Data set [10] has as its system A-375. Kind of data set: Induction of apoptosis in human A375 cells assessed as increase in Bax protein level at 4 uM after 24 hrs by Western blotting. Type of data set: functional, cell-based. The essentials:
as §1

In data set [11] the test system is A-375. In words: Induction of apoptosis in human A375 cells assessed as increase in Caspase 3 activation at 4 uM after 24 hrs by fluorimetry. Type of data set: functional, cell-based. The gist of the method:
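A375 cells exposed to 4 µM compound. Cell lysate incubated with DEVD-AFC substrate, with or without DEVD-CHO inhibitor, at 37 °C for 1 h in a fluorescent caspase-3 kit. Fluorescence read at excitation 400 nm, emission 505 nm.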

The source made the active and inactive calls. No cut-off for these calls is given here.

On to `COc1ccc(-c2nnc(-c3ccc(OC)c(OCCCCOc4cc5c(cc4OC)C(=O)N4CCC[C@H]4C=N5)c3)o2)cc1OC`, for which the GI50 in the data set with HOP-62 was 130 nM; in data set [1], under 100 nM; in the data set with PC-3, 130 nM; in the data set on KB, 110 nM; in the data set on A2780, under 100 nM; in data set [2] it was under 100 nM. Besides, the GI50 in the data set on A549 was under 100 nM; in the data set with SiHa, 130 nM; with ZR-75-1, 120 nM; with COLO 205 it was under 100 nM; in the data set with MCF7, under 100 nM. The ΔTm with Calf thymus DNA amounted to 2.3 °C. The same molecule yielded a logP in data set [3] of 4.28.
On to `COc1ccc(-c2nnc(-c3cc(OC)c(OC)c(OC)c3)o2)cc1OCCCOc1cc2c(cc1OC)C(=O)N1CCC[C@H]1C=N2`, for which the GI50 with HOP-62 is 170 nM; in [1] it was 140 nM; with PC-3, 140 nM; in the data set with KB, 140 nM; with A2780, 140 nM; in data set [2], under 100 nM. Besides, the concentration for 50% growth inhibition (GI50) was 110 nM in the data set on A549; 180 nM in the data set with SiHa; 120 nM in the data set on ZR-75-1; under 100 nM with COLO 205; under 100 nM with MCF7. The ΔTm with Calf thymus DNA was determined as 1.9 °C. Also, the logP in data set [3] turned out to be 3.76.
In the case of `COc1ccc(-c2nnc(-c3cc(OC)c(OC)c(OC)c3)o2)cc1OCCCCCOc1cc2c(cc1OC)C(=O)N1CCC[C@H]1C=N2`, the GI50 is under 100 nM in the data set on HOP-62; under 100 nM in data set [1]; 150 nM in the data set with PC-3; under 100 nM in the data set on KB; under 100 nM with A2780; under 100 nM in data set [2]. Besides, the GI50 with A549 is 140 nM; in the data set on SiHa, under 100 nM; in the data set with ZR-75-1, 120 nM; in the data set with COLO 205 it was 120 nM; in the data set with MCF7, under 100 nM. In the data set with Calf thymus DNA, the thermal shift (ΔTm) stood at 1.6 °C. Moreover, the result in the data set with A-375 [4], in the data set on A-375 [9], in the data set with A-375 [10] and in the data set on A-375 [11] was Active. Moreover, the Activity is recorded as 13.76% in the data set on A-375 [5], 2.34% in the data set with A-375 [6], 73.5% in the data set on A-375 [7] and 10.4% in the data set on A-375 [8]. Moreover, the logP in data set [3] was 4.53.
Take `COc1ccc(-c2nnc(-c3ccc(F)cc3)o2)cc1OCCCCCOc1cc2c(cc1OC)C(=O)N1CCC[C@H]1C=N2`: the GI50 in the data set on HOP-62 is 120 nM; in [1] it was under 100 nM; in the data set with PC-3, 160 nM; in the data set with KB it was under 100 nM; in the data set with A2780 it was under 100 nM; in data set [2], under 100 nM. The GI50 in the data set with A549 was 140 nM; in the data set with SiHa, 120 nM; in the data set on ZR-75-1, 150 nM; with COLO 205, under 100 nM; in the data set on MCF7, 120 nM. The shift in melting temperature (ΔTm) in the data set with Calf thymus DNA is 1.8 °C. This molecule yielded a logP in data set [3] of 5.17.
On to `COc1ccc(-c2nnc(-c3cc(OC)c(OC)c(OC)c3)o2)cc1OCCCCOc1cc2c(cc1OC)C(=O)N1CCC[C@H]1C=N2`, for which the GI50 with HOP-62 was 130 nM; in data set [1] it was under 100 nM; in the data set with PC-3, 160 nM; in the data set on KB, under 100 nM; in the data set with A2780 it was under 100 nM; in [2] it was 120 nM. Also, the GI50 in the data set on A549 is under 100 nM; in the data set with SiHa, 130 nM; with ZR-75-1, 160 nM; in the data set on COLO 205 it was under 100 nM; in the data set on MCF7, 150 nM. Also, the ΔTm in the data set on Calf thymus DNA was found to be 2.1 °C. The molecule further came in with a logP in data set [3] of 4.13.
Take `COc1ccc(-c2nnc(-c3ccc(C(F)(F)F)cc3)o2)cc1OCCCCOc1cc2c(cc1OC)C(=O)N1CCC[C@H]1C=N2`: the GI50 in the data set with HOP-62 is 160 nM; in data set [1] it was 140 nM; with PC-3, 160 nM; with KB it was 150 nM; in the data set with A2780 it was 140 nM; in data set [2], 150 nM. The 50% growth inhibitory concentration (GI50) in the data set on A549 was 110 nM; in the data set with SiHa, 170 nM; with ZR-75-1, 120 nM; in the data set on COLO 205 it was 160 nM; in the data set on MCF7, 140 nM. Also, the ΔTm in the data set on Calf thymus DNA came to 2.1 °C. In data set [3], this molecule showed a logP of 5.44.
Take `COc1ccc(-c2nnc(-c3ccc(OC)c(OCCCOc4cc5c(cc4OC)C(=O)N4CCC[C@H]4C=N5)c3)o2)cc1OC`: the GI50 was 130 nM in the data set with HOP-62; 110 nM in [1]; under 100 nM with PC-3; 110 nM in the data set with KB; 110 nM with A2780; under 100 nM in data set [2]. The GI50 with A549 is under 100 nM; in the data set with SiHa, 150 nM; in the data set on ZR-75-1, under 100 nM; in the data set on COLO 205, under 100 nM; with MCF7, under 100 nM. In addition, the ΔTm in the data set with Calf thymus DNA amounted to 1.5 °C. In data set [3], this molecule yielded a logP of 3.92.
Take `COc1ccc(-c2nnc(-c3ccc(C(F)(F)F)cc3)o2)cc1OCCCCCOc1cc2c(cc1OC)C(=O)N1CCC[C@H]1C=N2`: the GI50 in the data set with HOP-62 was 130 nM; in data set [1], under 100 nM; in the data set with PC-3 it was 130 nM; in the data set with KB, 110 nM; in the data set with A2780, under 100 nM; in [2] it was under 100 nM. Moreover, the GI50 in the data set on A549 was under 100 nM; in the data set with SiHa, 120 nM; in the data set with ZR-75-1, 110 nM; with COLO 205, 110 nM; in the data set on MCF7, under 100 nM. The shift in melting temperature (ΔTm) with Calf thymus DNA was 1.7 °C. The molecule also returned a logP in [3] of 5.84.
For the molecule `COc1ccc(-c2nnc(-c3ccc(F)cc3)o2)cc1OCCCOc1cc2c(cc1OC)C(=O)N1CCC[C@H]1C=N2`, the GI50 in the data set with HOP-62 was 160 nM; in data set [1] it was 160 nM; with PC-3 it was under 100 nM; in the data set with KB it was 150 nM; in the data set on A2780 it was 140 nM; in data set [2], under 100 nM. The GI50 is 150 nM with A549; 170 nM with SiHa; under 100 nM in the data set on ZR-75-1; under 100 nM with COLO 205; under 100 nM with MCF7. Also, the ΔTm in the data set with Calf thymus DNA was 2 °C. The result in the data set with A-375 [4], in the data set with A-375 [9], in the data set with A-375 [10] and with A-375 [11] was Active. For the same molecule, the Activity is recorded as 6.79% in the data set with A-375 [5], 5.06% with A-375 [6], 74% in the data set on A-375 [7] and 14.14% in the data set with A-375 [8]. In data set [3], this molecule yielded a logP of 4.39.
As for `COc1ccc(-c2nnc(-c3ccc(F)cc3)o2)cc1OCCCCOc1cc2c(cc1OC)C(=O)N1CCC[C@H]1C=N2`, the GI50 was 150 nM in the data set on HOP-62; 100 nM in data set [1]; 170 nM with PC-3; under 100 nM in the data set with KB; under 100 nM in the data set on A2780; 130 nM in data set [2]. For the same molecule, the GI50 was 290 nM in the data set on A549; under 100 nM with SiHa; 170 nM in the data set with ZR-75-1; 150 nM in the data set with COLO 205; 160 nM in the data set on MCF7. Further, in the data set with Calf thymus DNA, the thermal shift (ΔTm) was 2.5 °C. Besides, in data set [3], the log partition coefficient (logP) was 4.78.

For orientation: GI50 means the concentration at which growth is held to half of that of the control. Usually ΔTm stands for the change in melting temperature against a reference sample. The term logP denotes a log measure of how a compound divides between an organic and an aqueous phase.

The record behind these values is ChEMBL document CHEMBL1221395, “Synthesis, anticancer activity and mitochondrial mediated apoptosis inducing ability of 2,5-diaryloxadiazole-pyrrolobenzodiazepine conjugates” (Bioorg Med Chem, 2010).
